Consider 10 compounds from ChEMBL document CHEMBL1177638, “Synthesis of pyrrolo[3,2-h]quinolinones with good photochemotherapeutic activity and no DNA damage” (Bioorg Med Chem, 2010).

A word on the IC50: it is the concentration needed to halve the response being measured. Low values mean inhibition by little substance, high ones a need for much substance.

What all share (format): functional, cell-based
For test [1], the system named is Jurkat. Kind of test: Phototoxicity against human Jurkat cells irradiated with 3.75 J/cm'2 after 72 hrs by MTT assay. To be noted: light or radiation study. An outline of the steps: (§1)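 Cells were seeded at 8 × 10³ and preincubated 18 h at 37 °C, 5% CO₂. Jurkat and K-562 grew in RPMI-1640, MCF-7 and NCTC-2544 in DMEM, and LoVo in Ham's F12, all with 10% FBS plus penicillin and streptomycin. Compounds in DMSO were diluted in HBSS, pH 7.2 (range 20–0.31; DMSO ≤1%) and applied 30 min at 37 °C. Wells were then UV-A irradiated (365 nm; 2.5 or 3.75 J/cm²), medium was replaced, and MTT was read after 72 h.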

In test [2] the test system is Jurkat. Nature of the test: Phototoxicity against human Jurkat cells irradiated with 2.5 J/cm'2 after 72 hrs by MTT assay. To be noted: light or radiation study. In short, it runs like this: as §1
(In general: Formazan colour is commonly taken as a measure of viable cells.)

A short description of test [3]: Phototoxicity against human sNCTC-2544 cells irradiated with 3.75 J/cm'2 after 72 hrs by MTT assay. Particulars: NCTC-2544, light or radiation study. In short, it runs like this: as §1
Test [4] is described as follows: Phototoxicity against human sNCTC-2544 cells irradiated with 2.5 J/cm'2 after 72 hrs by MTT assay. To be noted: NCTC-2544, light or radiation study. In short, it runs like this: as §1
The subject of test [5] is MCF7. Kind of test: Phototoxicity against human MCF7 cells irradiated with 3.75 J/cm'2 after 72 hrs by MTT assay. Particulars: MCF7, light or radiation study. In short, it runs like this: as §1
Test [6] has as its system MCF7. Nature of the test: Phototoxicity against human MCF7 cells irradiated with 2.5 J/cm'2 after 72 hrs by MTT assay. To be noted: MCF7, light or radiation study. In short, it runs like this: as §1
The test system of test [7] is LoVo. Nature of the test: Phototoxicity against human LoVo cells irradiated with 3.75 J/cm'2 after 72 hrs by MTT assay. To be noted: light or radiation study. In short, it runs like this:
as §1

Test [8] relates to LoVo. Nature of the test: Phototoxicity against human LoVo cells irradiated with 2.5 J/cm'2 after 72 hrs by MTT assay. Particulars: light or radiation study. In short, it runs like this:
as §1

Test [9] relates to K562. Nature of the test: Phototoxicity against human K562 cells irradiated with 3.75 J/cm'2 after 72 hrs by MTT assay. Particulars: K562, light or radiation study. In short, it runs like this: as §1
Test [10] relates to K562. Nature of the test: Phototoxicity against human K562 cells irradiated with 2.5 J/cm'2 after 72 hrs by MTT assay. To be noted: K562, light or radiation study. An outline of the steps: as §1

In the case of `CCOC(=O)c1cc2c([nH]1)-c1[nH]c(=O)c(S(=O)(=O)c3ccccc3)cc1CC2`, the IC50 in the test on Jurkat [1] was 2500 nM; in the test with Jurkat [2], 3500 nM; in test [3], 7.2 µM; in test [4] it was 9.3 µM; with MCF7 [5] it was 4300 nM; in the test with MCF7 [6], 6.1 µM. In addition, the IC50 in the test on LoVo [7] stood at 4600 nM; in the test with LoVo [8], 5500 nM; in the test on K562 [9], 5.3 µM; in the test on K562 [10] it was 6.1 µM.

For `O=c1[nH]c2c(cc1S(=O)(=O)c1ccccc1)CCc1cc[nH]c1-2`, the IC50 was > 20000 nM in the test on Jurkat [1]; > 20000 nM in the test with Jurkat [2]; > 20 µM in test [3]; > 20 µM in [4]; > 20000 nM with MCF7 [5]; > 20 µM with MCF7 [6]. In addition, the IC50 with LoVo [7] is > 20000 nM; in the test on LoVo [8], > 20000 nM; with K562 [9], > 20 µM; with K562 [10] it was > 20 µM.

`Cc1ccc(Cn2ccc3c2-c2[nH]c(=O)c(S(=O)(=O)c4ccccc4)cc2CC3)cc1`: the IC50 was 1200 nM in the test on Jurkat [1]; 1600 nM with Jurkat [2]; 2.6 µM in test [3]; 3.3 µM in test [4]; 2400 nM in the test with MCF7 [5]; 3.8 µM in the test with MCF7 [6]. In addition, the IC50 in the test with LoVo [7] came out at 2300 nM; in the test on LoVo [8], 2700 nM; in the test with K562 [9], 2.4 µM; with K562 [10], 2.7 µM.

As to `COc1ccc(Cn2ccc3c2-c2[nH]c(=O)c(S(=O)(=O)c4ccccc4)cc2CC3)cc1`, the IC50 in the test on Jurkat [1] is 1200 nM; with Jurkat [2] it was 1600 nM; in test [3], 2.7 µM; in test [4], 4.3 µM; in the test with MCF7 [5], 1800 nM; in the test with MCF7 [6] it was 4.2 µM. Further, the IC50 in the test with LoVo [7] was found to be 2000 nM; in the test on LoVo [8], 2800 nM; in the test with K562 [9] it was 2.5 µM; with K562 [10] it was 3.1 µM.

As to `O=c1[nH]c2c(cc1S(=O)(=O)c1ccccc1)CCc1ccn(S(=O)(=O)c3ccccc3)c1-2`, the 50% inhibitory concentration (IC50) with Jurkat [1] was > 20000 nM; in the test on Jurkat [2], > 20000 nM; in [3] it was > 20 µM; in test [4], > 20 µM; in the test on MCF7 [5] it was > 20000 nM; with MCF7 [6], > 20 µM. Further, the IC50 with LoVo [7] was > 20000 nM; with LoVo [8], > 20000 nM; in the test with K562 [9], > 20 µM; with K562 [10], > 20 µM.

In the case of `Cn1ccc2c1-c1[nH]c(=O)c(S(=O)(=O)c3ccccc3)cc1CC2`, the IC50 in the test on Jurkat [1] is > 20000 nM; with Jurkat [2], > 20000 nM; in test [3], > 20 µM; in test [4] it was > 20 µM; in the test with MCF7 [5] it was > 20000 nM; with MCF7 [6], > 20 µM. Also, the IC50 with LoVo [7] was > 20000 nM; with LoVo [8], > 20000 nM; with K562 [9] it was > 20 µM; with K562 [10], > 20 µM.

Take `O=c1[nH]c2c(cc1S(=O)(=O)c1ccccc1)CCc1ccn(-c3ccccc3)c1-2`: the IC50 was > 20000 nM with Jurkat [1]; > 20000 nM with Jurkat [2]; > 20 µM in [3]; > 20 µM in test [4]; > 20000 nM in the test on MCF7 [5]; > 20 µM in the test on MCF7 [6]. Also, the IC50 with LoVo [7] was > 20000 nM; in the test on LoVo [8] it was > 20000 nM; in the test on K562 [9], > 20 µM; with K562 [10], > 20 µM.

`CCOC(=O)c1cc2c(n1Cc1ccc(C)cc1)-c1[nH]c(=O)c(S(=O)(=O)c3ccccc3)cc1CC2`: the IC50 is 1200 nM with Jurkat [1]; 1500 nM in the test with Jurkat [2]; 2.2 µM in test [3]; 2.7 µM in [4]; 1400 nM in the test with MCF7 [5]; 1.7 µM in the test on MCF7 [6]. The IC50 in the test on LoVo [7] was 1000 nM; with LoVo [8] it was 1600 nM; with K562 [9] it was 1 µM; in the test with K562 [10], 1.3 µM.

Turning to `N#Cc1cc2c([nH]c1=O)-c1c(ccn1S(=O)(=O)c1ccccc1)CC2`, the IC50 was > 20000 nM in the test on Jurkat [1]; > 20000 nM in the test with Jurkat [2]; > 20 µM in [3]; > 20 µM in test [4]; > 20000 nM with MCF7 [5]; > 20 µM in the test on MCF7 [6]. Besides, the IC50 in the test on LoVo [7] was > 20000 nM; in the test with LoVo [8] it was > 20000 nM; with K562 [9], > 20 µM; with K562 [10] it was > 20 µM.

Regarding `O=c1[nH]c2c(cc1S(=O)(=O)c1ccccc1)CCc1ccn(Cc3ccccc3)c1-2`, the IC50 with Jurkat [1] was found to be 1100 nM; in the test with Jurkat [2], 1300 nM; in test [3], 5.5 µM; in test [4], 7.5 µM; with MCF7 [5], 1700 nM; in the test with MCF7 [6], 4 µM. The IC50 with LoVo [7] is 2200 nM; in the test with LoVo [8] it was 2600 nM; in the test on K562 [9] it was 3.3 µM; in the test with K562 [10], 4.8 µM.
